# Screening results: PubChem, several laboratories
# An excerpt weighted towards active compounds, which were near 2.4% of everything screened.
# HTRA1 inh – blocks human HTRA1 serine peptidase; recombinant HTRA1, FP-rhodamine activity-based probe, fluorescence polarization; inhibition, % at 5.96 µM; Q92743; AID 504803; 340,000 compounds, 0.5% hits; in the data active = inhibition above about 36%;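 also: 0% = enzyme with DMSO and 100% = wells lacking enzyme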
# GASC-1 inh – inhibitors of human GASC-1 (JMJD2C) demethylase | Q9H3R0 | GST-JMJD2C(1-420) H3K9me3 demethylation, DELFIA europium | inhibition, % at 2.35 µM | 330,000 compounds, 0.069% hits | AID 2099;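 active = more than half of a compound's replicate wells show inhibition beyond 50%, single wells judged on their own value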;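 also: signal counts dimethyl H3K9 product captured on neutravidin plate; 0% = median of DMSO wells and 100% = 0.3 times that DMSO median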
# PRMT1 inh – blocks human protein arginine methyltransferase 1; AID 652257; inhibition, % at 2.79 µM; Q99873; recombinant PRMT1, activity-based probe fluorescence polarization; 370,000 compounds, 1.3% hits;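 active = inhibition above about 21% made by adding two undisclosed values, limit read from the data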
# mABHD4 FP – inhibits mouse alpha/beta hydrolase domain 4; Q8VD66; AID 720543; 370,000 compounds, 0.54% hits; inhibition, % at 8.92 µM; purified mABHD4, FP-Rh probe fluorescence polarization;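 active = inhibition exceeding the mean over every tested compound plus 3 SD, cut at about 30% in these data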;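 also: 0% = plate median of compound wells and 100% = S159A mutant with DMSO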
# Target sequence (Q8VD66 whole entry, looked up, the tested form may be a part): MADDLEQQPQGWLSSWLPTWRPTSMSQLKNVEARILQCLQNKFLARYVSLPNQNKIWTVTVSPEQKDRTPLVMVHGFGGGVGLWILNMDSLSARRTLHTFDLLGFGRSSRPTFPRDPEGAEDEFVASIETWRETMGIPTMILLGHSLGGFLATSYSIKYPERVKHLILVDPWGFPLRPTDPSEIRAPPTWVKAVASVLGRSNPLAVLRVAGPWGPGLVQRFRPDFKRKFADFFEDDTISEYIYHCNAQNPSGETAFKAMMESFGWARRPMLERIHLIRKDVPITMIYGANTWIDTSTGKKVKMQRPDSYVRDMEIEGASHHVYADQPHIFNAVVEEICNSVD
#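 Test system: mouse ABHD4 enzyme, wild type. Reagent: FP-Rh fluorescent activity-based probe, added after compound pre-incubation. Timing: pre-incubation 45 min, probe exposure 60 min, at 25 °C. Technique: FP readout, ex 525 nm / em 598 nm. Benchmarks: high control S159A mutant with DMSO, low control median of compound wells.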
# SIAE primary – human SIAE inhibition, primary screen. Q9HAT2. SIAE FP-Rh probe binding, fluorescence polarization. inhibition, % at 9.66 µM. 370,000 compounds, 0.69% hits. AID 1053197;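 active = inhibition above a cutoff: mean of compounds within the control limits plus 3 SD of those, cut at about 17% in these data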;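 also: 0% = plate median of compound wells and 100% = probe without SIAE protein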
# HTRA1 inh conf – confirmation of human HTRA1 inhibitors | shares compounds with HTRA1 inh | recombinant HTRA1, FP-rhodamine activity-based probe, fluorescence polarization | inhibition, % at 5.96 µM | 1,600 compounds, 66% hits;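 active = mean inhibition over three repeats above a set limit taken from the earlier primary screen, cut at about 37% in these data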;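 also: 0% = HTRA1 with DMSO and 100% = wells lacking HTRA1; inhibitors block probe binding so polarization drops and inhibition rises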
# PRMT1 confirm – confirmation of human PRMT1 inhibitors; AID 687036; recombinant His-PRMT1, activity-based probe fluorescence polarization; shares compounds with PRMT1 inh; 3,300 compounds, 42% hits; inhibition, % at 2.79 µM;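 active = mean inhibition across replicates above the hit cutoff derived for the earlier primary screen, cut at about 22% in these data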
# mABHD4 conf – ABHD4 (mouse) inhibition, FP confirmation | shares compounds with mABHD4 FP | purified mABHD4, FP-Rh probe fluorescence polarization | inhibition, % at 8.92 µM | 1,800 compounds, 55% hits;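 active = mean inhibition across replicates above the hit cutoff set in the primary screen, cut at about 30% in these data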;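 also: 0% = wild-type ABHD4 with DMSO and 100% = catalytically dead S159A mutant with DMSO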
# SIAE inh conf – human SIAE inhibition, confirmation | shares compounds with SIAE primary | SIAE FP-Rh activity-based probe, fluorescence polarization | inhibition, % at 9.66 µM | 2,300 compounds, 13% hits | AID 1117263;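 active = mean inhibition of the replicates above the hit cutoff set in the primary screen, cut at about 17% in these data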;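 also: 0% = SIAE with DMSO and probe and 100% = probe without SIAE; inhibitors lower polarization as more probe stays unbound to SIAE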
# * marks the source's active call; other numbers are inactive results; i = inactive; ? = inconclusive; . = not tested or not shown; + = active, no number.
SMILES,HTRA1 inh,GASC-1 inh,PRMT1 inh,mABHD4 FP,SIAE primary,HTRA1 inh conf,mABHD4 conf,others
Oc1ccc(NCc2cccs2)cc1,37*,14,20,54*,20*,4,11,SIAE inh conf=9
S=c1[nH]nc(-c2ccco2)n1/N=C/c1ccccc1Cl,1,4,8,4,-4,.,.,
CC(C)(N[C@@H](Cc1c[nH]c2ccccc12)C(=O)NCCCc1ccccc1)C(=O)NCc1ccccc1,.,.,-3,-5,1,.,.,
O=C(COc1ccccc1)N=C1SC2CS(=O)(=O)CC2N1CCc1ccccc1 (stereo not drawn),4,19,2,2,-3,.,.,
Cc1cc2cc(CNS(=O)(=O)c3ccc4ccccc4c3)ccc2n1C,67*,0,5,51*,26*,5,4,SIAE inh conf=-7
COC(=O)[C@]12C[C@H](CC(=O)NCC3CCCCC3)C(=O)N(Cc3ccco3)C1=C[C@H](COCc1ccccc1)O[C@@H]2C,.,.,7,4,6,.,.,
CCc1ccccc1NC(=O)CNC(=O)c1cc(C2CC2)nc2c1cnn2C(C)C,-5,1,2,-3,0,.,.,
Cc1cccc(N2O[C@H]3C=C[C@@H]2C3)n1,.,.,10,14,4,.,.,
O=C1CC(NCC2CCCO2)C(=O)N1c1ccc(F)cc1 (stereo not drawn),4,1,10,4,0,.,.,
O=[N+]([O-])c1ccc(N/N=C/c2ccc[nH]2)cc1,45*,1,6,-13,18*,57*,.,SIAE inh conf=-4
CCn1c(C)nc2cc(C(=O)N/N=C/c3cccc(OC)c3O)ccc21,24,-1,-4,3,-2,.,.,
Oc1ccc(Cl)cc1CNc1cccc2cccnc12,49*,-13,6,36*,20*,11,1,SIAE inh conf=7
O=S1(=O)c2ccc(N3CCN(Cc4ccccc4F)CC3)cc2Oc2ccccc2CN1Cc1cn(Cc2ccccc2C(F)(F)F)nn1,.,.,4,3,-1,.,.,
O=C(c1ccccc1)c1ccc2nc(-c3ccco3)c(-c3ccco3)nc2c1,45*,1,34*,44*,25*,191*,21,SIAE inh conf=1
C/C(=N\NC(=O)c1cc2ccccc2cc1O)c1cc2ccccc2o1,36*,2,-3,26,17*,10,.,SIAE inh conf=10
Clc1ccccc1C1Nc2cccc3cccc(c23)N1,48*,-2,19,48*,14,28,36*,
CCCCOCCCNC(=O)C[C@@H]1C[C@@]2(C(=O)OCC)CCC=C2N(Cc2ccc(Cl)cc2Cl)C1=O,.,.,-3,-11,-6,.,.,
O=C1c2cccc3c(O)ccc(c23)C(=O)N1Cc1ccccc1,66*,i,174*,75*,42*,46*,80*,SIAE inh conf=49*
Nc1nc(Sc2ccc([N+](=O)[O-])c3nonc23)c2[nH]cnc2n1,59*,.,89*,46*,17*,71*,49*,PRMT1 confirm=84*;SIAE inh conf=0
Nc1scc2c(C(=O)N/N=C/c3ccc(Cl)cc3)nn(-c3ccccc3)c(=O)c12,41*,20,22*,44*,12,-4,20,
CCOC(=O)C(C(=O)OCC)c1cc(Br)c2noc3c2c1C(=O)c1ccccc1-3,48*,3,32*,22,22*,25,.,PRMT1 confirm=53*;SIAE inh conf=-2
Oc1ccc(NCc2cccc(OCc3ccc(F)cc3)c2)cc1,58*,7,7,49*,40*,6,15,SIAE inh conf=8
Oc1ccc(NCc2cccc(OCc3ccccc3)c2)cc1,51*,-1,17,50*,44*,12,23,SIAE inh conf=12
COc1ccc(NS(=O)(=O)c2ccc(N3CCCC3)c(NC(=S)Nc3cccc(C)c3C)c2)cc1,-2,6,13,9,3,.,.,
COc1cccc(/C=N/Nc2snc(SC)c2C#N)c1,-4,4,13,15,12,.,.,
SMILES,HTRA1 inh,GASC-1 inh,PRMT1 inh,mABHD4 FP,SIAE primary,HTRA1 inh conf,mABHD4 conf,others
CC(=O)C(=Nc1ccccc1Cl)NNc1ccc(Cl)cc1,47*,-5,71*,43*,18*,-18,-18,SIAE inh conf=1
COc1ccc(/C=N/NC(=O)c2cc(O)c(O)c(O)c2)cc1Cn1cc([N+](=O)[O-])cn1,72*,?,12,28,46*,82*,.,SIAE inh conf=2
O=C(O)/C(=C\c1ccc(Cl)c([N+](=O)[O-])c1)c1ccc(S(=O)(=O)N2CCCCC2)s1,-36,-15,5,7,10,.,.,
Cc1ccc(-n2c(SCC(=O)Nc3cccc4ccccc34)nnc2-c2ccccc2)cc1,.,.,0,1,2,.,.,
Cc1ccc(C)c(/C=C/C(=O)c2ccccc(=O)c2O)c1,54*,18,15,38*,11,59*,24,
O=S1(=O)CC(N2CCCC2)CN1Cc1cn(Cc2ccc(F)cc2)nn1 (stereo not drawn),.,.,-3,-2,11,.,.,
COc1cccc(-n2c(SCc3cc(=O)oc4cc(O)c(O)cc34)nc3ccccc3c2=O)c1,67*,-11,10,25,32*,76*,.,SIAE inh conf=-13
Cc1cc(Br)c2nc(-c3cccc(Br)c3)c(Cc3cccc(Cl)c3)n2c1,.,.,1,-17,-8,.,.,
COc1ccc2c(c1)cc(C(=O)N/N=C/c1c(O)c(C(=O)O)cc3ccccc13)n2C,55*,4,2,19,39*,39*,.,SIAE inh conf=6
O=C1CCCC(O)=C1N=Nc1c(Cl)cc(C(F)(F)F)cc1Cl,72*,-3,4,62*,89*,1,-3,SIAE inh conf=4
CCOC(=O)Cn1cc(CN2CCS(=O)(=O)N(Cc3ccc(F)cc3)C(C(=O)OC)C2)nn1 (stereo not drawn),.,.,-2,3,1,.,.,
CCCC(=O)C1=C(c2ccccc2)C(C#N)(C#N)C(C#N)=C1N,38*,-17,18,38*,13,55*,22,
FC(F)(F)C1=Nc2cccc3cccc(c23)N1,39*,.,6,4,56*,85*,.,SIAE inh conf=4
CCOC(=O)C1(C)CCN1C(=O)c1oc2ccccc2c1C (stereo not drawn),.,.,-3,8,4,.,.,
CC(=O)Nc1ccccc1OCC(=O)c1cc(C)n(Cc2cccs2)c1C,-13,4,1,2,-7,.,.,
Cc1cc2c(c(=O)o1)[C@@]1(C(=O)N(C)c3ccccc31)C1=C(CCCC1=O)O2,.,.,-3,3,-2,.,.,
